This is an account of results in ChEMBL document CHEMBL1124081, “Synthesis and antiulcer activity of 5,11-dihydro[1]benzoxepino[3,4-b]pyridines” (J Med Chem, 1988).

Where “and” joins values, the source holds several entries; their conditions need not be identical. Identical values can stand only once. Some results are limits rather than exact numbers.

The subject of test [1] is Rattus norvegicus. The experiment in a line: The antiulcer activity against stress-induced ulcer in rats by 30 mg/kg peroral administration. It counts as functional. The following applies: route oral. The essentials:
(§1)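 Rats, 190-210 g, fasted 17 h with water allowed. Compound given orally 10 min before stress, 0.5 mL/100 g. Restrained in stress cage and immersed in 23 ± 1 °C water for 7 h without food or water. CO2 kill, stomach opened along greater curvature, total glandular ulcer length (mm) measured. % inhibition = (control − treated)/control × 100. Student's t test.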

In test [2] the target is T1, Muscarinic acetylcholine receptor (Rattus norvegicus) (UniProt P08482+P08483+P08485+P08911+P10980). Kind of test: Percentage inhibition for Muscarinic acetylcholine receptor at concentration 10 e-6M. Type of test: protein assay. A digest of the protocol:
(§2)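 Rat striatum homogenized in 10 vol distilled water, diluted to 200 vol of wet tissue weight with 50 mM Na-K phosphate buffer pH 7.4 (1 mL ≈ 5 mg wet tissue). [3H]quinuclidinyl benzilate (final 1.26 nM) plus drug in 10% ethanol, 37 °C for 60 min. Nonspecific binding defined with dexetimide (final 1 μM). Rapid GF/B filtration, three ice-cold buffer rinses, liquid scintillation counting.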

In test [3] the test system is Rattus norvegicus. Kind of test: Inhibition of stress-induced ulcer formation in rats by 10 mg/kg p.o. administration. Type of test: functional. As to conditions: for inhibition in vivo at 10 mg/kg: Rattus norvegicus; for Inhibition: 10 mg/kg. A digest of the protocol: as §1
Test [4] deals with Muscarinic acetylcholine receptor. The experiment in a line: Binding affinity was measured for Muscarinic acetylcholine receptor. Type of test: protein assay. A digest of the protocol: as §2
Test [5] concerns the target T1, Muscarinic acetylcholine receptor (Rattus norvegicus). Kind of test: Percentage inhibition […] concentration 10 e-5M. Type of test: protein assay.
Test [6] has the same target. Kind of test: Percentage inhibition for Muscarinic acetylcholine receptor at concentration 10 e-5M. The essentials: as §2

For the compound `CCNCCNC1c2ccccc2OCc2ncccc21` (stereo not given), the inhibition in vivo at 30 mg/kg in the test on Rattus norvegicus [1] is less than 55%. `CC1CCCC(C)N1CCNC1c2ccccc2OCc2ncccc21` (stereo not given) displayed an inhibition in test [2] of 3%. This compound also registered an inhibition in vivo at 30 mg/kg with Rattus norvegicus [1] of less than 64%. Compound `CCN(CC)CC(C)NC1c2ccccc2OCc2ncccc21` (stereo not given) registered an inhibition in vivo at 30 mg/kg in the test on Rattus norvegicus [1] of 62%. Regarding `CCN(CC)CC(=O)NC1c2ccccc2OCc2ncccc21` (stereo not given), in the test with Rattus norvegicus [3] (po), the inhibition in vivo at 10 mg/kg was 10%. This compound also returned an inhibition in vivo at 30 mg/kg in the test with Rattus norvegicus [1] of 16%. As for `c1ccc2c(c1)OCc1ncccc1C2NCCN1CCCC1` (stereo not given), the inhibition in vivo at 10 mg/kg in the test on Rattus norvegicus [3] (po) is 68%. Moreover, in the test with Rattus norvegicus [1], testing at 30 mg/kg gave an inhibition in vivo of 72%. Consider `CCN(CC)CCNC1c2ccccc2SCc2ncccc21` (stereo not given), for which at 30 mg/kg the inhibition in vivo in the test on Rattus norvegicus [1] was 19%. In the test on Rattus norvegicus [3] (po), `CCN(CC)CCNC1c2cc(F)ccc2OCc2ncccc21` (stereo not given) showed an inhibition in vivo at 10 mg/kg of less than 53%. Moreover, the inhibition in vivo at 30 mg/kg with Rattus norvegicus [1] is less than 87%. For `CCN(CC)CCCNC1c2ccccc2OCc2ncccc21` (stereo not given), in that order: 34% and 55%.

In test [2], `CN1CCN(CC(=O)NC2c3ccccc3OCc3ncccc32)CC1` (stereo not given) displayed an inhibition of 3%. This compound also came in with an inhibition in vivo at 10 mg/kg in the test on Rattus norvegicus [3] (po) of 31%. The compound further gave an inhibition in vivo at 30 mg/kg in the test with Rattus norvegicus [1] of less than 56%.

Consider `CCN(CC)CCNC1c2ccccc2OCc2ncccc21` (stereo in doubt; 11), for which, in test [4], the Ki is 1.6 µM. The Inhibition with Rattus norvegicus [3] (route oral) was 65% and 57%. 30 mg/kg produced 85% inhibition in vivo with Rattus norvegicus [1]. With `CCN(CC)CCN(C(C)=O)C1c2ccccc2OCc2ncccc21` (stereo not given), the inhibition in vivo at 30 mg/kg in the test on Rattus norvegicus [1] was 0%.

Compound `NCCNC1c2ccccc2OCc2ncccc21` (stereo not given) showed an inhibition in vivo at 30 mg/kg in the test with Rattus norvegicus [1] of 19%. The compound `CC(C)N(CCNC1c2ccccc2OCc2ncccc21)C(C)C` (stereo not given) displayed an inhibition in vivo at 10 mg/kg with Rattus norvegicus [3] (po) of 61%. In the test with Rattus norvegicus [1], the inhibition in vivo at 30 mg/kg was determined as 88%. Turning to `CCN1CCCC(NC2c3ccccc3OCc3ncccc32)C1` (stereo not given), testing at 30 mg/kg with Rattus norvegicus [1] gave an inhibition in vivo of 67%. In the test on Rattus norvegicus [3] (po), `CN1CCN(CC(=O)N2c3ccccc3C(=O)Nc3cccnc32)CC1` [PIRENZEPINE] returned an inhibition in vivo at 10 mg/kg of less than 67%. Also, in the test on Rattus norvegicus [1], the inhibition in vivo at 30 mg/kg is less than 86%. In turn, `c1cncc(NC2c3ccccc3OCc3ncccc32)c1` (stereo not given) yielded an inhibition in vivo at 30 mg/kg in the test with Rattus norvegicus [1] of 15%. On to `CCN(CC)CCNC1c2ccccc2OCc2ncccc21` (single isomer, unassigned; (+)), for which the Ki in test [4] was determined as 3 µM. For the same compound, the inhibition in vivo at 10 mg/kg with Rattus norvegicus [3] (po) was less than 63%.

For the compound `c1ccc2c(c1)OCc1ncccc1C2NC1CN2CCC1CC2` (stereo not given), the inhibition in vivo at 30 mg/kg in the test on Rattus norvegicus [1] came to 36%. In test [5], `CC(C)N(CC(=O)NC1c2ccccc2OCc2ncccc21)C(C)C` (stereo not given) showed an inhibition of 12%. The compound further registered an inhibition in vivo at 10 mg/kg with Rattus norvegicus [3] (po) of 17%. This compound displayed an inhibition in vivo at 30 mg/kg in the test on Rattus norvegicus [1] of less than 45%. Consider `CCN(CC)CCNC1c2cc(C)ccc2OCc2ncccc21` (stereo not given), for which, in the test on Rattus norvegicus [1], at 30 mg/kg the inhibition in vivo was 40%. The same measure, in the same setting: next, `c1ccc2c(c1)OCc1ncccc1C2NCCN1CCCCC1` (stereo not given): 52%; `CCN(CC)CCNC1c2cc(Cl)ccc2OCc2ncccc21` (stereo not given): 30%. In the test on Rattus norvegicus [3] (po), `O=C(Cn1ccnc1)NC1c2ccccc2OCc2ncccc21` (stereo not given) registered an inhibition in vivo at 10 mg/kg of 6%. Besides, the inhibition in vivo at 30 mg/kg in the test with Rattus norvegicus [1] stood at 12%. On the same counts, the results for `CCN(CC)CCNC1c2cccnc2COc2c(C)cccc21` (stereo not given) are less than 36% and less than 48%. As to `CCN(CC)CCNC1c2ccccc2Oc2ncccc21` (stereo not given), in the test with Rattus norvegicus [3] (po), the inhibition in vivo at 10 mg/kg amounted to 18%. In the test with Rattus norvegicus [1], this compound yielded an inhibition in vivo at 30 mg/kg of less than 60%.

Regarding `CN1CCN(C2c3ccccc3OCc3ncccc32)CC1` (stereo not given), the inhibition in vivo at 10 mg/kg in the test on Rattus norvegicus [3] (route oral) turned out to be 28%. Further, in the test with Rattus norvegicus [1], the inhibition in vivo at 30 mg/kg stood at 76%.

`Cc1ccc2c(c1)C(N1CCN(C)CC1)c1cccnc1CO2` (stereo not given): the inhibition in vivo at 30 mg/kg in the test on Rattus norvegicus [1] is 7%. On to `CN/C(=N\CCSCc1nc[nH]c1C)NC#N` [CIMETIDINE], for which, in the test on Rattus norvegicus [3] (route oral), the inhibition in vivo at 10 mg/kg was found to be 33%. This compound also yielded an inhibition in vivo at 30 mg/kg in the test on Rattus norvegicus [1] of less than 39%. `c1ccc2c(c1)OCc1ncccc1C2NCCN1CCOCC1` (stereo not given) came in with an inhibition in vivo at 10 mg/kg with Rattus norvegicus [3] (po) of 7%. The compound also came in with an inhibition in vivo at 30 mg/kg in the test with Rattus norvegicus [1] of 73%. For `CN(C)CCNC1c2ccccc2OCc2ncccc21` (stereo not given), in that order: 24% and 85%.

Regarding `CCN(CC)CCNC1c2ccccc2OCc2ncccc21` (single isomer, unassigned) [listing 1 of 2 here], the inhibition in test [6] came out at 38%. `CCN(CC)CCNC1c2ccccc2OCc2ncccc21` (single isomer, unassigned) [listing 2 of 2 here] had a Ki in test [4] of 1.1 µM. The compound also came in with an Inhibition in the test with Rattus norvegicus [3] (route oral) of less than 55%. Take `CC1CCC(C)N1CCNC1c2ccccc2OCc2ncccc21` (stereo not given): testing at 10 mg/kg in the test with Rattus norvegicus [3] (po) gave an inhibition in vivo of 67%. For the same compound, at 30 mg/kg the inhibition in vivo in the test on Rattus norvegicus [1] was 94%.

Compound `CC1CC[C@H](C)N1CCNC1c2ccccc2OCc2ncccc21` (stereo not given in full) had an inhibition in vivo at 10 mg/kg in the test with Rattus norvegicus [3] (po) of 64%. This compound yielded an inhibition in vivo at 30 mg/kg in the test on Rattus norvegicus [1] of 69%.

`CCN(CC)CCN(CC)C1c2ccccc2OCc2ncccc21` (stereo not given) displayed an inhibition in vivo at 30 mg/kg with Rattus norvegicus [1] of 33%. In addition, the inhibition in test [6] was determined as 15%.

One may read the inhibition in vivo as the drop in the measured response relative to a control, in per cent. The term inhibition denotes the percentage by which the read-out fell short of the control. What is called Ki is a measure of affinity in units of concentration, obtained from inhibition or displacement. Higher therefore signals weaker binding. By Inhibition is commonly meant the change of the read-out against control, counted positive when it falls. Read a high Inhibition as strong suppression.
